SMILES strings stand for the structures.

Holding throughout (assay type): functional
For experiment [1], the species on record is Mus musculus. The experiment in a line: Sedative activity was determined by measuring the loss of the righting reflux induced by chlorprothixene in mice. Summed up:
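Male albino DS mice (20-24 g), ten per group, given oral test drug (arabic gum suspension) combined with chlorprothixene 2 mg/kg ip; samples estimated 60 min after dosing.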

For experiment [2], the species on record is Mus musculus. The experiment can be described thus: Antianxiety activity was determined by measuring the antagonism of foot shock induced fighting (taming) in mice. Summed up: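 Male albino DS mice (20-24 g), oral dosing as arabic gum suspension. Paired mice under glass enclosure given foot shocks (5 Hz, 2 ms, DC 50 V); pairs with 15–20 fighting episodes in 3 min selected, five pairs per dose. Responses counted before and 60 min after dosing; ED50 = dose giving 50% inhibition, by regression analysis.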

The species named for experiment [3] is Mus musculus. The experiment in a line: Anticonvulsant activity was determined as the degree of protection against convulsions induced by pentylenetetrazole in mice. A digest of the protocol:
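Male albino DS mice (20-24 g), ten per group, dosed orally as arabic gum suspension. Challenged 60 min later with pentylenetetrazole 125 mg/kg sc; protection from convulsion and death scored over 2 h observation. ED50 (dose protecting 50%) estimated by probit method; 95% confidence limits given.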

The species entered for experiment [4] is Mus musculus. The experiment in a line: Sedative activity was determined by measuring the loss of the righting reflux induced by thiopental sodium in mice. A digest of the protocol:
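Male albino DS mice (20-24 g), ten per group, pretreated orally (arabic gum suspension), then given thiopental sodium 35 mg/kg iv. ED50 = dose producing 50% increase in duration of anesthesia, by regression analysis.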

The species named for experiment [5] is Mus musculus. The experiment in a line: Muscle relaxation was determined by using rotatory drum (rotarod) in mice, activity is expressed as ED50 values. Summed up: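 Male albino DS mice (20-24 g), groups of five, oral dosing in aqueous arabic gum. At 60 min placed on a 3 cm wooden rod turning at 5 rpm; animals falling off within 2 min counted. ED50 estimated by up and down method.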
For orientation: Falling from the rotarod earlier than controls is read as motor impairment.

The species named for experiment [6] is Mus musculus. The experiment can be described thus: Sedative activity was determined by measuring the inhibition of spontaneous motor activity.

In the case of `NCC(=O)NCc1nnc(C2CC2)n1-c1ccc(Cl)cc1C(=O)c1ccccc1Cl`, the 50% effective dose (ED50) in the experiment filed under Mus musculus [1] is 0.49 mg/kg; in the experiment filed under Mus musculus [2], 2.34 mg/kg; in the experiment listed under Mus musculus [3], 0.88 mg/kg; in the experiment filed under Mus musculus [4] it was 4.94 mg/kg; in the experiment listed under Mus musculus [5], 18.7 mg/kg; in the experiment listed under Mus musculus [6], 1.5 mg/kg.

Consider `Cc1nnc2n1-c1ccc(Cl)cc1C(c1ccccc1Cl)=NC2` [TRIAZOLAM], for which the ED50 in the experiment filed under Mus musculus [2] was found to be 0.4 mg/kg; in the experiment filed under Mus musculus [3], 0.039 mg/kg; in the experiment filed under Mus musculus [4] it was 0.18 mg/kg; in the experiment listed under Mus musculus [5] it was 0.83 mg/kg; in the experiment listed under Mus musculus [6], 0.054 mg/kg.

Take `CN(C(=O)CNC(=O)CN)c1ccc(Cl)cc1C(=O)c1ccccc1`: the ED50 was 10.9 mg/kg in the experiment listed under Mus musculus [2]; 2.16 mg/kg in the experiment listed under Mus musculus [3]; 5.2 mg/kg in the experiment filed under Mus musculus [4]; 29.3 mg/kg in the experiment listed under Mus musculus [5]; 15.2 mg/kg in the experiment listed under Mus musculus [6].

With `Cc1nnc2n1-c1ccc(Cl)cc1C(c1ccccc1)=NC2` [ALPRAZOLAM], the ED50 came to 0.25 mg/kg in the experiment listed under Mus musculus [1]; 1.09 mg/kg in the experiment filed under Mus musculus [2]; 0.22 mg/kg in the experiment listed under Mus musculus [3]; 0.36 mg/kg in the experiment filed under Mus musculus [4]; 2.22 mg/kg in the experiment filed under Mus musculus [5]; 0.94 mg/kg in the experiment filed under Mus musculus [6].

As for `CN(C(=O)CNC(=O)CN)c1ccc(Cl)cc1C(=O)c1ccccc1Cl` [LORZAFONE ANHYDROUS], the ED50 came out at 2.59 mg/kg in the experiment listed under Mus musculus [1]; 3.2 mg/kg in the experiment listed under Mus musculus [2]; 0.56 mg/kg in the experiment listed under Mus musculus [3]; 0.8 mg/kg in the experiment listed under Mus musculus [4]; 1.4 mg/kg in the experiment listed under Mus musculus [6].

On to `Cc1nnc(CNC(=O)CN)n1-c1ccc(Cl)cc1C(=O)c1ccccc1`, for which the median effective dose (ED50) in the experiment listed under Mus musculus [1] came to 0.94 mg/kg; in the experiment listed under Mus musculus [2], 3.02 mg/kg; in the experiment listed under Mus musculus [3] it was 0.38 mg/kg; in the experiment filed under Mus musculus [4], 0.72 mg/kg; in the experiment filed under Mus musculus [5], 3.94 mg/kg; in the experiment listed under Mus musculus [6] it was 4.25 mg/kg.

On to `Cc1nnc(CNC(=O)C(N)Cc2ccccc2)n1-c1ccc(Cl)cc1C(=O)c1ccccc1Cl` (stereo not drawn), for which the ED50 came out at 0.23 mg/kg in the experiment filed under Mus musculus [1]; 0.55 mg/kg in the experiment filed under Mus musculus [2]; 0.31 mg/kg in the experiment listed under Mus musculus [3]; 1.52 mg/kg in the experiment filed under Mus musculus [4]; 1.83 mg/kg in the experiment filed under Mus musculus [5]; 0.38 mg/kg in the experiment filed under Mus musculus [6].

For `Cc1nnc(CNC(=O)CN)n1-c1ccc(Cl)cc1C(=O)c1ccccc1F`, the ED50 in the experiment listed under Mus musculus [1] is 0.16 mg/kg; in the experiment filed under Mus musculus [2] it was 0.28 mg/kg; in the experiment filed under Mus musculus [3] it was 0.09 mg/kg; in the experiment listed under Mus musculus [4], 0.25 mg/kg; in the experiment listed under Mus musculus [5] it was 1.84 mg/kg; in the experiment filed under Mus musculus [6] it was 1.52 mg/kg.

With `Cc1nnc(CNC(=O)CN)n1-c1ccc(Cl)cc1C(=O)c1ccccc1Cl`, the 50% effective dose (ED50) in the experiment listed under Mus musculus [1] came to 0.62 mg/kg; in the experiment filed under Mus musculus [2] it was 0.58 mg/kg; in the experiment filed under Mus musculus [3], 0.26 mg/kg; in the experiment filed under Mus musculus [4] it was 0.27 mg/kg; in the experiment filed under Mus musculus [5], 2.09 mg/kg; in the experiment listed under Mus musculus [6] it was 0.31 mg/kg.

Regarding `Clc1ccc2c(c1)C(c1ccccc1)=NCc1nncn1-2` [ESTAZOLAM], the ED50 amounted to 6.22 mg/kg in the experiment filed under Mus musculus [1]; 2.62 mg/kg in the experiment filed under Mus musculus [2]; 0.52 mg/kg in the experiment filed under Mus musculus [3]; 2.32 mg/kg in the experiment listed under Mus musculus [4]; 5.44 mg/kg in the experiment listed under Mus musculus [5]; 3.09 mg/kg in the experiment listed under Mus musculus [6].

Turning to `NCC(=O)NCc1nncn1-c1ccc(Cl)cc1C(=O)c1ccccc1`, the 50% effective dose (ED50) stood at 1.66 mg/kg in the experiment filed under Mus musculus [1]; 5.71 mg/kg in the experiment listed under Mus musculus [2]; 1.37 mg/kg in the experiment listed under Mus musculus [3]; 1.97 mg/kg in the experiment filed under Mus musculus [4]; 11.8 mg/kg in the experiment listed under Mus musculus [5]; 31.7 mg/kg in the experiment listed under Mus musculus [6].

Broadly, the ED50 is the dose at which the effect has come halfway, by size or by number of responders.

The record behind these values is ChEMBL document CHEMBL1121989, “Amino acid amide derivatives of 2-[3-(aminomethyl)-4H-1,2,4-triazol-4-yl]benzophenones, a novel class of annelated peptidoaminobenzophenones” (1982).
